ROMK mod: ROMK potassium channel modulators, primary screen, cell-based, thallium flux, MLSMR library | Tet-inducible ROMK, thallium flux fluorescence; actives lie on both sides | hit rate 2% among 130,000 | ATP-sensitive inward rectifier potassium channel 1 (Homo sapiens), P48048 | AID 1918, 2009 | B-score at 10 µM;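 active = signal ratio slope over the read window, or its plate-corrected B-score, at least 3 SD from the plate mean, either direction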;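 also: B-score of the F/F0 ratio slope over 7 to 12 s after thallium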
Target sequence (P48048 whole entry, looked up): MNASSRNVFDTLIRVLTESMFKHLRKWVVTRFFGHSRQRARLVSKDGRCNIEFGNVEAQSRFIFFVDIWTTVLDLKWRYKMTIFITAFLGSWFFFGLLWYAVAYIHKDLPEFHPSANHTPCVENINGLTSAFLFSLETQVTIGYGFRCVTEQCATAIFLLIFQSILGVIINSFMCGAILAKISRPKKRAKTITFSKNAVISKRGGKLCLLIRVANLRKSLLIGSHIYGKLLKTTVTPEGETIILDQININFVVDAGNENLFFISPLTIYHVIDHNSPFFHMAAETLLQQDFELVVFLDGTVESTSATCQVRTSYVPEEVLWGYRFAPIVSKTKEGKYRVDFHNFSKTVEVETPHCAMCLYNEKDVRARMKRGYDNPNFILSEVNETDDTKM
L major viab: Leishmania major promastigote growth inhibition, primary screen; hit rate 9% among 200,000; inhibition, % at 10 µM; Leishmania major promastigotes, resazurin fluorescence viability; in the data active = inhibition above about 50%;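 also: promastigotes grown with compound for 44 hours at 28 °C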
WT yeast gro inh: growth inhibition of WT strain, primary screen, mitochondrial fusion inhibitor project, WT and mutant strains, chemical genetic; mitochondrial fusion phenotypic screen; inhibition, % at 10 µM; hit rate 2.1% among 190,000; in the data active = inhibition above about 58%; tested in S. cerevisiae
Diaphorase inh: diaphorase inhibitors and chemical oxidizers, primary screen, counter-screen for diaphorase-coupled primary assays, biochemical, uHTS, resorufin fluorescence; inhibition, % at 20 µM; diaphorase resazurin-to-resorufin fluorescence, NADH, 16 min; bacterial (C. kluyveri) enzyme, not human; hit rate 0.69% among 190,000; AID 1217, 2008;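 active = primary screen inhibition at 20 µM above a set limit, cut at about 50% in these data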;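 also: plate controls were DMSO with full reaction for no effect and wells lacking NADH for full effect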
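Test system: Clostridium kluyveri diaphorase enzyme / Quantity: diaphorase at 0.14 U/mL in enzyme working solution / Incubation: 16-min room-temperature incubation before reading / Benchmarks: NADH-free wells as positive control, DMSO-only neutral wells / Signal: resorufin fluorescence 544/590 nm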
Diaphorase act: compounds boosting diaphorase resazurin reduction – biochemical, uHTS, resorufin fluorescence, counter-screen for diaphorase-coupled primary assays, primary screen | Diaphorase/resazurin coupled assay, 16 min; active compounds read high; 1 = vehicle wells, 0 = NADH-free wells | activation factor at 20 µM | hit rate 0.005% among 190,000;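 active = diaphorase activity raised at least twofold by the compound at 20 µM; inactive = activation factor below 2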
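System – purified diaphorase enzyme from Clostridium kluyveri · Input – enzyme 0.07 U/mL final · Also added – final NADH 0.114 mM, resazurin 0.1 mM · Measured by – fluorescence of resorufin, 544 nm excitation, 590 nm emission · Timing – 16 min enzyme reaction, ambient temperature · Measure – resorufin increase flagging diaphorase activators or reducers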
KCC2 mod: KCC2 cotransporter modulators, thallium flux, primary screen, cell-based, HEK293 KCC2, FluoZin-2 fluorescence, MLSMR. Solute carrier family 12 member 5 (Homo sapiens), Q9H2X9. KCC2 cells, thallium flux FluoZin-2 fluorescence. B-score of Tl+ flux slope (higher = more flux/activation; lower = inhibition) at 10 µM. hit rate 2.2% among 190,000. AID 1456, 2008;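 active = thallium flux slope and its plate-corrected score both differing from the plate sample mean at a set confidence after two filtering rounds, in either direction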;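 also: slope of fluorescence scaled to starting intensity during 10 to 20 s after thallium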
KCC2 secondary: KCC2 modulators in sodium-free buffer, confirmation, cell-based, HEK293 KCC2, thallium flux, secondary assay | shares compounds with KCC2 mod | hit rate 15% among 3,700 | FluoZin2 fluorescence; active compounds read high | normalised thallium flux (F/F0 slope) at 10 µM;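 active = thallium flux slope above the same plate's solvent-only control mean plus 3 SD; inconclusive = the two replicate wells disagree; inactive = no significant difference from solvent-only control wells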
KCC2 bumet counter: thallium flux persisting under bumetanide in KCC2 cells, confirmation, counter-screen for KCC2 modulator project, cell-based, HEK293 KCC2, FluoZin2, secondary assay 3 | shares compounds with KCC2 mod | HEK293-KCC2 + bumetanide/ouabain; active compounds read high | normalized thallium flux at 10 µM | hit rate 49% among 3,700 | AID 1714, 2009;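 active = thallium entry rate above the same plate's blocked-transporter control wells by more than 3 SD; inconclusive = the two repeat wells disagree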;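 also: raw slope of fluorescence over initial fluorescence between 10 and 20 s after thallium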
KCC2 secondary2: KCC2 modulators without ouabain present, confirmation, cell-based, HEK293 KCC2, thallium flux, FluoZin2, secondary assay 2; shares compounds with KCC2 mod; thallium flux FluoZin2 fluorescence; actives lie on both sides; F/F0 rise rate, 10–20 s post-thallium; normalized thallium flux at 10 µM; hit rate 23% among 3,700; AID 1715, 2009;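 active = thallium flux slope more than 3 SD above or below the plate's solvent-only control mean, mostly below; inconclusive = the two repeat wells disagreed; inactive = no significant shift from solvent-only controls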;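 also: raw slope with 0.1% DMSO as baseline and bumetanide as block control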
HEK counter1: thallium flux modulation in parental HEK cells, confirmation, counter-screen for KCC2 modulator project, cell-based, counterscreen 1. shares compounds with KCC2 mod. HEK293 parental cells, thallium flux FluoZin2, ouabain; baseline-ratio fluorescence slope, 10–20 s after thallium. thallium flux rate (normalised fluorescence) at 10 µM. hit rate 46% among 3,700. AID 1716, 2009;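 active = thallium flux rate significantly above the same plate's solvent-only control wells, beyond their mean plus 3 SD; inconclusive = the two replicate wells gave conflicting results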
KCC2 retest ouab: KCC2 inhibitors and activators, ouabain retest, confirmation, HEK-KCC2 cells; HEK293-KCC2, thallium flux FluoZin2 fluorescence; bidirectional: low = inhibitor, high = activator; hit rate 48% among 3,700; raw Tl+ flux slope (below DMSO = inhibition, above = activation) at 10 µM; shares compounds with KCC2 mod;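 active = thallium flux slope beyond 3 SD from same-plate DMSO control mean in most replicates, usually higher, sometimes lower; inconclusive = repeat tests gave conflicting results; inactive = no significant difference from controls in most replicates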;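 also: slope of initial-normalized fluorescence between seconds 10 and 20 after thallium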
HEK counter2: native HEK Tl+ uptake effects, second counter-screen – HEK cells, counterscreen 2, counter-screen for KCC2 modulator project, confirmation; HEK293 parental, thallium flux FluoZin-2 fluorescence slope; thallium flux slope at 10 µM; shares compounds with KCC2 mod; hit rate 33% among 3,700;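 active = thallium flux slope above the same plate's solvent-control mean plus 3 SD in both duplicate wells; inconclusive = duplicate wells that disagreed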;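 also: run without ouabain in cells lacking the KCC2 cotransporter; slope of fluorescence scaled to its starting value between 10 and 20 s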
The depositor's hits bear a star; u = inconclusive; x = no result given. Sampled rows, rich in hits. Any-hit rate of the full collection: about 12%.

SMILES	ROMK mod	L major viab	WT yeast gro inh	Diaphorase inh	Diaphorase act	KCC2 mod	KCC2 secondary	KCC2 bumet counter	KCC2 secondary2	HEK counter1	KCC2 retest ouab	HEK counter2
COn1c(SC2CCCCC2)nc2ccccc2c1=O	-1.1	3	19	22	0.8	2.6*	u	0.014*	0.027	0.012*	u	0.0099
Cc1snnc1C(=O)NC(=S)Nc1ccccc1	x	x	x	x	x	52*	0.026*	0.089*	u	0.047*	0.064*	0.014*
Fc1cccc(CCN2C(=S)NC[C@@H]2CC2CCCCC2)c1	x	x	x	x	x	1.1	x	x	x	x	x	x
CC(C)NC(=O)c1ccccc1NC(=O)CN(c1ccc2c(c1)OCO2)S(C)(=O)=O	x	-2	-9	21	0.8	0.75	x	x	x	x	x	x
Cc1ccc2c(c1)C(c1ccc(O)cc1)(c1ccc(O)cc1)C(=O)N2C	0.6	-10	-1	-6	1.1	3.7*	0.011	0.0069	0.031	0.0073	0.036	u
Cc1ccc2c(c1)c1c3n2CCN(C(=O)Cn2c(-c4ccccc4)noc2=O)C3CCC1 (centres undefined)	-0.29	46	8	4	1	x	x	x	x	x	x	x
NS(=O)(=O)c1ccc(NC(=O)COC(=O)CCc2ccccc2)cc1	x	x	x	x	x	1.5	x	x	x	x	x	x
COc1ccc(NC(=S)N/N=C2\CC(C)(C)Oc3ccc(OC)cc32)cc1	x	-5	1	17	0.8	1.4	x	x	x	x	x	x
C/C(=N\NC(=S)Nc1cccc(C)c1)c1cc2ccccc2o1	-0.036	90*	44	11	0.9	26*	0.0064	0.077*	0.051*	0.038*	0.058*	0.041*
CC(=O)Oc1ccc(-c2cccc(C(=O)NCCCO)c2)cc1	-0.47	-2	-2	7	0.9	-0.77	x	x	x	x	x	x
O=C(NNC1=C(C(=O)C(F)(F)F)CCC1)c1ccc(Cl)cc1	x	16	8	23	0.8	1.9	x	x	x	x	x	x
O=C(CSc1cccc2cccnc12)N1CCCC1	x	48	2	12	0.9	22*	0.0056	0.033*	0.029	0.026*	0.037*	0.016*
CCN(Cc1ccccc1)S(=O)(=O)c1ccc(C(=O)Nc2nnc(C3CC3)o2)cc1	x	98*	48	22	0.8	3.6*	0.012	0.019*	0.034	u	u	0.012
NNC(=S)Nc1ccc(C(F)(F)F)cc1Cl	x	x	x	x	x	16*	0.011	0.03*	0.035	0.02*	0.026	0.014*
COc1cccc(CNC(=O)c2cc3c(C)nc4ccccc4c3o2)c1	x	19	3	15	0.8	x	x	x	x	x	x	x
Cc1cc2ccccn2c1C(=S)NC(=O)c1ccccc1	2.1	46	16	21	0.8	66*	0.02*	0.14*	0.1*	0.12*	0.12*	0.11*
CCCCNC(=S)N/N=C/c1ccccc1F	0.72	-9	17	10	0.9	7.2*	0.011	0.038*	0.033	0.019*	u	0.012*
COc1cc2c3c(c1)c(N=NC(N)=S)c(O)n3C(C)(C)C=C2C	x	x	x	x	x	21*	u	0.026*	0.037	0.017*	u	0.014*
Cc1noc(C)c1COC(=O)c1ccc(N(C)C)cc1	-0.19	2	-31	-2	1	0.16	x	x	x	x	x	x
Cc1cc(C)cc(NC(=S)N(Cc2cccc(Br)c2)CC2CCC(C(=O)O)CC2)c1 (centres undefined)	-0.011	3	19	18	0.8	-0.18	x	x	x	x	x	x
O=C(CCn1c(=O)oc2ccccc21)N1CCN(c2ccccc2F)CC1	-0.19	-5	-7	6	0.9	x	x	x	x	x	x	x
O=C1CN(C(=O)c2ccccc2F)c2ccccc2N1	x	17	-13	13	0.9	0.24	x	x	x	x	x	x
COc1ccc(C)cc1N(C(=O)c1ccccc1)c1nc2ccccc2s1	x	21	29	20	0.8	-0.16	x	x	x	x	x	x
CCOC(=O)C1C(c2cccc(F)c2)NC(=S)NC1(O)C(F)(F)F (centres undefined)	-0.16	-4	-8	8	0.9	1.5	x	x	x	x	x	x
O=c1[nH]c(NCCO)nc2c1C1(CCCCC1)Cc1ccccc1-2	-0.97	8	x	25	0.7	0.3	x	x	x	x	x	x
O=C(CSc1nc2ccccc2[nH]1)Nc1ccccc1F	-1.1	13	-7	12	0.9	-4.7*	0.0072	0.0039	0.032	0.0074	0.019	0.01
CC(C)c1onc(C(=O)N2CCN(Cc3ccccc3)CC2)c1[N+](=O)[O-]	-0.34	-1	-11	-1	1	-4.9*	0.0089	0.006	0.028*	0.0077	0.015*	0.0099
Cc1ccc(S(=O)(=O)CCc2nc3ccccc3[nH]2)cc1C	1.1	-2	20	-9	1.1	0.79	x	x	x	x	x	x
CCOc1ccc(C(CC(=O)O)NC(=O)C(Sc2ccccc2)c2ccccc2)cc1 (centres undefined)	0.58	-5	-3	7	0.9	-4*	0.0068	u	0.023*	0.0084	u	0.012
